Values after ≈ are worked out from the molar mass of the structure shown. Active and inactive are the calls of the source. The rule behind the calls is not given here. Non-standard residues stand in square brackets, D forms with d. Residues, ends and D or L forms follow the SMILES beside them. Trp(5-Cl) = N[C@@H](Cc1c[nH]c2ccc(Cl)cc12)C(=O)O; dAsn(3R-OH) = NC(=O)[C@H](O)[C@@H](N)C(=O)O; aIle = CC[C@@H](C)[C@H](N)C(=O)O; Orn = NCCC[C@H](N)C(=O)O
Assays:
[1] = system: Trichophyton rubrum; test: Antifungal activity against Trichophyton rubrum NBRC 9185; format: functional, organism-based
[2] = system: HCT-116; test: Cytotoxicity against human HCT116 cells; format: functional, cell-based
[3] = system: Enterococcus faecium; test: Antibacterial activity against Enterococcus faecium ATCC 19434 after 24 hrs by two fold serial dilution method; format: functional; conditions: ATCC 19434, 24 h
Method in brief: (§1)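 Bacteria grown overnight in Mueller Hinton broth at 37 °C, centrifuged and washed twice with sterile water. Compounds dissolved in DMSO, then 2-fold serial dilutions 128 to 0.03 μg/mL in broth, final DMSO 1%. Inoculum ~10^7 cfu/mL added to reach final 5 × 10^5 cfu/mL. Incubated 24 h at 37 °C. MIC = lowest concentration inhibiting growth.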

[4] = system: MDA-MB-231; test: Cytotoxicity against human MDA-MB-231 cells; format: functional, cell-based
[5] = system: Enterococcus faecalis; test: Antibacterial activity against Enterococcus faecalis ATCC 19433 after 24 hrs by two fold serial dilution method; format: functional; conditions: ATCC 19433, 24 h; method in brief: as §1
[6] = system: Candida albicans; test: Antifungal activity against Candida albicans ATCC 10231; format: functional, organism-based
[7] = system: A549; test: Cytotoxicity against human A549 cells; format: functional, cell-based
[8] = system: K562; test: Cytotoxicity against human K562 cells; format: functional, cell-based
[9] = system: Trichophyton mentagrophytes; test: Antifungal activity against Trichophyton mentagrophytes IFM 40996; format: functional, organism-based
[10] = system: Escherichia coli; test: Antibacterial activity against Escherichia coli ATCC 25922 after 24 hrs by two fold serial dilution method; format: functional
Method in brief: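 Overnight culture grown in Mueller Hinton broth at 37 °C, centrifuged and washed twice in sterile water. Compound dissolved in DMSO, serially 2-fold diluted in MHB from 128 to 0.03 μg/mL, with DMSO held at 1% final. Inoculum 5 × 10^5 cfu/mL final. Incubated 24 h at 37 °C. MIC taken as the lowest concentration inhibiting growth.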

[11] = system: Staphylococcus aureus; test: Antibacterial activity against Staphylococcus aureus ATCC 25923 after 24 hrs by two fold serial dilution method; format: functional; conditions: ATCC 25923, 24 h; method in brief: as §1
[12] = system: SNU-638; test: Cytotoxicity against human SNU638 cells; format: functional, cell-based
[13] = system: Salmonella typhimurium; test: Antibacterial activity against Salmonella enterica ATCC 14028 after 24 hrs by two fold serial dilution method; format: functional; method in brief: as §1
[14] = system: Aspergillus fumigatus; test: Antifungal activity against Aspergillus fumigatus HIC 6094; format: functional, organism-based
[15] = system: SK-HEP1; test: Cytotoxicity against human SKHEP1 cells; format: functional, cell-based

Structure (SMILES)	Activity [1]	Activity [2]	MIC [3]	Activity [4]	MIC [5]	Activity [6]	Activity [7]	Activity [8]	Activity [9]	MIC [10]	MIC [11]	Activity [12]	MIC ([13]; Salmonella enterica subsp. enterica serovar Typhimurium)	Activity [14]	Activity [15]	MIC ([13]; ATCC 14028, 24 h)	MIC ([10]; ATCC 25922, 24 h)
CC[C@@H](C)[C@@H]1NC(=O)[C@@H](CC(C)C)NC(=O)[C@@H](C(C)C)NC(=O)[C@H](Cc2c[nH]c3ccc(Cl)cc23)NC(=O)[C@@H](CC(N)=O)NC(=O)[C@H](CCCN)NC1=O	inactive	inactive	128 µg/mL (≈ 165 µM)	inactive	128 µg/mL (≈ 165 µM)	inactive	inactive	inactive	inactive	inactive	64 µg/mL (≈ 82.6 µM)	inactive	inactive	inactive	inactive	–	–
CC[C@@H](C)[C@@H]1NC(=O)[C@@H](CC(C)C)NC(=O)[C@@H](C(C)C)NC(=O)[C@H](Cc2c[nH]c3ccc(Cl)cc23)NC(=O)[C@@H]([C@@H](O)C(N)=O)NC(=O)[C@H](CCCN)NC1=O (cyclo([Orn][dAsn(3R-OH)][Trp(5-Cl)][dV][dL][aIle]))	inactive	inactive	16 µg/mL (≈ 20.2 µM)	inactive	16 µg/mL (≈ 20.2 µM)	inactive	inactive	inactive	inactive	inactive	8 µg/mL (≈ 10.1 µM)	inactive	–	inactive	inactive	16 µg/mL (≈ 20.2 µM)	–
CC1(C)S[C@@H]2[C@H](NC(=O)[C@H](N)c3ccccc3)C(=O)N2[C@H]1C(=O)O [AMPICILLIN]	–	–	0.25 µg/mL (≈ 0.715 µM)	–	0.5 µg/mL (≈ 1.43 µM)	–	–	–	–	–	0.13 µg/mL (≈ 0.372 µM)	–	–	–	–	0.13 µg/mL (≈ 0.372 µM)	8 µg/mL (≈ 22.9 µM)
